Assay results from ChEMBL document CHEMBL4425111, “Optically Pure, Structural, and Fluorescent Analogues of a Dimeric Y4 Receptor Agonist Derived by an Olefin Metathesis Approach” (J Med Chem, 2016).

Assays:
[1] = target: T1, Neuropeptide Y receptor type 4 (Homo sapiens, UniProt P50391); experiment: Agonist activity at GFP-tagged neuropeptide Y4R (unknown origin) expressed in HEK293T cells assessed as beta-arrestin2 recruitment measured after 60 mins by H33342 staining-based imaging method; assay type: cell-based
T1 sequence (P50391 whole entry): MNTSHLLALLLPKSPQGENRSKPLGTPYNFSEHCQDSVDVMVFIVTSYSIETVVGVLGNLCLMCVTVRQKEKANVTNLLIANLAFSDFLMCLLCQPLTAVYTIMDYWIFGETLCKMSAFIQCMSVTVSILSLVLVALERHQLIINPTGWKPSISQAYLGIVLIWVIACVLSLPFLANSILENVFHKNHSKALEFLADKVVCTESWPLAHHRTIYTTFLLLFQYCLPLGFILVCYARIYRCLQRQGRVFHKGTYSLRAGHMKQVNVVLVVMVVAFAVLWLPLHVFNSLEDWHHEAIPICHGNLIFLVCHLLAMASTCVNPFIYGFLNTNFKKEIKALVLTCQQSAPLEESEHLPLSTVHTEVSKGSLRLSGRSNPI

Homo sapiens = organism: Homo sapiens; experiment: Selectivity ratio of IC50 for GFP-tagged neuropeptide Y1R (unknown origin) expressed in HEK293T cells to IC50 for C-terminal GFP-tagged neuropeptide Y4R (unknown origin) expressed in human 293TR cells; assay type: cell-based
Summary of the method: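 Whole-cell competition binding used tetracycline-induced 293TR cells expressing Y1-GFP or Y4-GFP. Cells were exposed to competitor for 2 min, then to sCy5-labelled tracer (10 nM for Y1R, 100 nM for Y4R) for 30 min at 37°C.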

[2] = target: T1, Neuropeptide Y receptor type 4; experiment: Displacement of [Lys2(sCy5),Arg4]-BVD-15 from C-terminal GFP-tagged neuropeptide Y4R (unknown origin) expressed in human 293TR cells measured after 30 mins by fluorescence analysis; assay type: cell-based
[3] = target: T1, Neuropeptide Y receptor type 4; experiment: Agonist activity at GFP-tagged neuropeptide Y4R (unknown origin) expressed in HEK293T cells assessed as beta-arrestin2 recruitment measured after 60 mins by H33342 staining-based imaging method relative to PP; assay type: cell-based
Summary of the method: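 Y4R–β-arrestin2 BiFC cell lines were seeded on poly-D-lysine plates and tested 24 h later. Ligands (10^-10–10^-6 M, duplicate wells) were applied in HBSS/0.1% BSA for 60 min at 37°C. Cells were fixed with 3% paraformaldehyde (10 min, 21°C) and nuclei stained with H33342. Confocal images were taken at 405/488 nm, and internal YFP granules ≥3 µm were counted against vehicle or 100 nM PP thresholds.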

[4] = target: T1, Neuropeptide Y receptor type 4; experiment: Agonist activity at GFP-tagged neuropeptide Y4R (unknown origin) expressed in HEK293T cells assessed as beta-arrestin2 recruitment at 1 uM measured after 60 mins by H33342 staining-based imaging method relative to PP; assay type: cell-based
Summary of the method: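 Y4R–β-arrestin2 BiFC cells were stimulated in HBSS/0.1% BSA for 60 min at 37°C, then fixed with 3% paraformaldehyde and stained with H33342. Complemented YFP was imaged by confocal platereader and quantified by granularity analysis with vehicle or 100 nM PP controls. Where agonist activity was not significant, the response at 1 µM peptide was reported.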

[5] = Cellular uptake in human 293T-rex cells expressing C-terminal GFP-tagged neuropeptide Y4R measured after 30 mins by fluorescence analysis; assay type: ADME, cell-based; conditions: hek-293t, 0.5 h
Summary of the method: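 293TR Y4-GFP cells, induced with 1 µg/ml tetracycline for 18–21 h, were incubated with sCy5-labelled peptide for 30 min at 37°C in HBSS/0.1% BSA with H33342. Controls were uninduced cells and 1 µM PP competition. Surface and intracellular sCy5 fluorescence was imaged by confocal platereader.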

SMILES | EC50 ([1]; read-out: EC50) | Ratio IC50 (Homo sapiens) | IC50 ([2]; read-out: IC50) | Rmax [3] | IC50 ([2]; read-out: pIC50 (converted)) | Rmax [4] | EC50 ([1]; read-out: pEC50 (converted)) | Drug uptake [5]
CC(C)C[C@H](NC(=O)[C@H](CCCNC(=N)N)NC(=O)[C@H](Cc1ccc(O)cc1)NC(=O)[C@H](N)CCCC[C@@H](N)C(=O)N[C@@H](Cc1ccc(O)cc1)C(=O)N[C@@H](CCCNC(=N)N)C(=O)N[C@@H](CC(C)C)C(=O)N[C@@H](CCCNC(=N)N)C(=O)N[C@@H](Cc1ccc(O)cc1)C(N)=O)C(=O)N[C@@H](CCCNC(=N)N)C(=O)N[C@@H](Cc1ccc(O)cc1)C(N)=O | 4.6 nM | 30 | 12.7 nM | 61.5% | – | – | – | –
CCN(CC)c1ccc2c(-c3ccccc3C(=O)N3CCN(C(=O)CCC(=O)N[C@@H](CCCC[C@H](N)C(=O)N[C@@H](Cc4ccc(O)cc4)C(=O)N[C@@H](CCCNC(=N)N)C(=O)N[C@@H](CC(C)C)C(=O)N[C@@H](CCCNC(=N)N)C(=O)N[C@@H](Cc4ccc(O)cc4)C(N)=O)C(=O)N[C@@H](Cc4ccc(O)cc4)C(=O)N[C@@H](CCCNC(=N)N)C(=O)N[C@@H](CC(C)C)C(=O)N[C@@H](CCCNC(=N)N)C(=O)N[C@@H](Cc4ccc(O)cc4)C(N)=O)CC3)c3ccc(=[N+](CC)CC)cc-3oc2c1 | – | – | – | – | 70.8 nM | 15.9% | – | –
CCN1\C(=C/C=C/C=C/C2=[N+](CCCCCC(=O)N[C@@H](CCCC[C@H](N)C(=O)N[C@@H](Cc3ccc(O)cc3)C(=O)N[C@@H](CCCNC(=N)N)C(=O)N[C@@H](CC(C)C)C(=O)N[C@@H](CCCNC(=N)N)C(=O)N[C@@H](Cc3ccc(O)cc3)C(N)=O)C(=O)N[C@@H](Cc3ccc(O)cc3)C(=O)N[C@@H](CCCNC(=N)N)C(=O)N[C@@H](CC(C)C)C(=O)N[C@@H](CCCNC(=N)N)C(=O)N[C@@H](Cc3ccc(O)cc3)C(N)=O)c3ccc(S(=O)(=O)O)cc3C2(C)C)C(C)(C)c2cc(S(=O)(=O)[O-])ccc21 | – | – | – | 56.6% | – | – | 95.5 nM | Dose-dependent effect
CC(C)C[C@H](NC(=O)[C@H](CCCNC(=N)N)NC(=O)[C@H](Cc1ccc(O)cc1)NC(=O)[C@@H](N)C/C=C\C[C@H](N)C(=O)N[C@@H](Cc1ccc(O)cc1)C(=O)N[C@@H](CCCNC(=N)N)C(=O)N[C@@H](CC(C)C)C(=O)N[C@@H](CCCNC(=N)N)C(=O)N[C@@H](Cc1ccc(O)cc1)C(N)=O)C(=O)N[C@@H](CCCNC(=N)N)C(=O)N[C@@H](Cc1ccc(O)cc1)C(N)=O | – | 3.7 | – | 44.5% | 132 nM | – | 30.2 nM | –
COC(=O)[C@H](Cc1ccc(O)cc1)NC(=O)[C@H](CCCNC(=N)N)NC(=O)[C@H](CC(C)C)NC(=O)[C@H](CCCNC(=N)N)NC(=O)[C@H](Cc1ccc(O)cc1)NC(=O)[C@@H](N)CCCC[C@H](N)C(=O)N[C@@H](Cc1ccc(O)cc1)C(=O)N[C@@H](CCCNC(=N)N)C(=O)N[C@@H](CC(C)C)C(=O)N[C@@H](CCCNC(=N)N)C(=O)N[C@@H](Cc1ccc(O)cc1)C(=O)OC | – | 0.38 | – | – | 617 nM | 11.3% | – | –
CC(C)C[C@H](NC(=O)[C@H](CCCNC(=N)N)NC(=O)[C@H](Cc1ccc(O)cc1)NC(=O)[C@H](N)C/C=C\C[C@@H](N)C(=O)N[C@@H](Cc1ccc(O)cc1)C(=O)N[C@@H](CCCNC(=N)N)C(=O)N[C@@H](CC(C)C)C(=O)N[C@@H](CCCNC(=N)N)C(=O)N[C@@H](Cc1ccc(O)cc1)C(N)=O)C(=O)N[C@@H](CCCNC(=N)N)C(=O)N[C@@H](Cc1ccc(O)cc1)C(N)=O | – | – | – | 61% | 24 nM | – | 38 nM | –
COC(=O)[C@H](Cc1ccc(O)cc1)NC(=O)[C@H](CCCNC(=N)N)NC(=O)[C@H](CC(C)C)NC(=O)[C@H](CCCNC(=N)N)NC(=O)[C@H](Cc1ccc(O)cc1)NC(=O)[C@@H](N)CCCC[C@H](N)C(=O)N[C@@H](Cc1ccc(O)cc1)C(=O)N[C@@H](CCCNC(=N)N)C(=O)N[C@@H](CC(C)C)C(=O)N[C@@H](CCCNC(=N)N)C(=O)N[C@@H](Cc1ccc(O)cc1)C(N)=O | – | – | – | 49.1% | 93.3 nM | – | > 316 nM | –
CC(C)C[C@H](NC(=O)[C@H](CCCNC(=N)N)NC(=O)[C@H](Cc1ccc(O)cc1)NC(=O)[C@@H](N)CCCC[C@H](N)C(=O)N[C@@H](Cc1ccc(O)cc1)C(=O)N[C@@H](CCCNC(=N)N)C(=O)N[C@@H](CC(C)C)C(=O)N[C@@H](CCCNC(=N)N)C(=O)N[C@@H](Cc1ccc(O)cc1)C(N)=O)C(=O)N[C@@H](CCCNC(=N)N)C(=O)N[C@@H](Cc1ccc(O)cc1)C(N)=O | – | – | – | 57.1% | 69.2 nM | – | 83.2 nM | –
CCN(CC)c1ccc2c(-c3ccccc3C(=O)N3CCN(C(=O)CCC(=O)N[C@H](C/C=C\C[C@@H](N)C(=O)N[C@@H](Cc4ccc(O)cc4)C(=O)N[C@@H](CCCNC(=N)N)C(=O)N[C@@H](CC(C)C)C(=O)N[C@@H](CCCNC(=N)N)C(=O)N[C@@H](Cc4ccc(O)cc4)C(N)=O)C(=O)N[C@@H](Cc4ccc(O)cc4)C(=O)N[C@@H](CCCNC(=N)N)C(=O)N[C@@H](CC(C)C)C(=O)N[C@@H](CCCNC(=N)N)C(=O)N[C@@H](Cc4ccc(O)cc4)C(N)=O)CC3)c3ccc(=[N+](CC)CC)cc-3oc2c1 | – | – | – | 39.3% | 70.8 nM | – | 3.72 nM | –
CCN(CC)c1ccc2c(-c3ccccc3C(=O)N3CCN(C(=O)CCC(=O)N[C@@H](C/C=C\C[C@H](N)C(=O)N[C@@H](Cc4ccc(O)cc4)C(=O)N[C@@H](CCCNC(=N)N)C(=O)N[C@@H](CC(C)C)C(=O)N[C@@H](CCCNC(=N)N)C(=O)N[C@@H](Cc4ccc(O)cc4)C(N)=O)C(=O)N[C@@H](Cc4ccc(O)cc4)C(=O)N[C@@H](CCCNC(=N)N)C(=O)N[C@@H](CC(C)C)C(=O)N[C@@H](CCCNC(=N)N)C(=O)N[C@@H](Cc4ccc(O)cc4)C(N)=O)CC3)c3ccc(=[N+](CC)CC)cc-3oc2c1 | – | – | – | 29.2% | 69.2 nM | – | 5.5 nM | –
CCN1\C(=C/C=C/C=C/C2=[N+](CCCCCC(=O)N[C@H](CCCC[C@@H](N)C(=O)N[C@@H](Cc3ccc(O)cc3)C(=O)N[C@@H](CCCNC(=N)N)C(=O)N[C@@H](CC(C)C)C(=O)N[C@@H](CCCNC(=N)N)C(=O)N[C@@H](Cc3ccc(O)cc3)C(N)=O)C(=O)N[C@@H](Cc3ccc(O)cc3)C(=O)N[C@@H](CCCNC(=N)N)C(=O)N[C@@H](CC(C)C)C(=O)N[C@@H](CCCNC(=N)N)C(=O)N[C@@H](Cc3ccc(O)cc3)C(N)=O)c3ccc(S(=O)(=O)O)cc3C2(C)C)C(C)(C)c2cc(S(=O)(=O)[O-])ccc21 | – | – | – | 65.6% | – | – | 33.1 nM | Dose-dependent effect
